Test results taken from ChEMBL document CHEMBL1134679, “Exploiting subsite S1 of trypsin-like serine proteases for selectivity: potent and selective inhibitors of urokinase-type plasminogen activator” (J Med Chem, 2001).

Assays:
[1] = biological target: Coagulation factor X (Homo sapiens, UniProt P00742); assay: Binding affinity against human coagulation factor X
[2] = biological target: T1, Coagulation factor VII (Homo sapiens, UniProt P08709); assay: The compound was tested for inhibition of human coagulation factor VII
T1 sequence (P08709 whole entry): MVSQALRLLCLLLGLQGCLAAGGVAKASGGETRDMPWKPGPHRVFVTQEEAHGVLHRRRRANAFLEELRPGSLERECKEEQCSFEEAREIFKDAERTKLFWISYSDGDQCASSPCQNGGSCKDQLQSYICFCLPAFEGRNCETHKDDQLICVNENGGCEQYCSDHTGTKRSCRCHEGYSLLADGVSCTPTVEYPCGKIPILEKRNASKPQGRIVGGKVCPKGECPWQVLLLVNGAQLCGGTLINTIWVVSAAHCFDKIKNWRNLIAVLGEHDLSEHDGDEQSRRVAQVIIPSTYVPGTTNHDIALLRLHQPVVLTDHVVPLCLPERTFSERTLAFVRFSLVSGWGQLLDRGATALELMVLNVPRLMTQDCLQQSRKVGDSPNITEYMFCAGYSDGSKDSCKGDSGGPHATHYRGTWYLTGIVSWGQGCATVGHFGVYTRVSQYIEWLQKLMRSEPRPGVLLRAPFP

[3] = biological target: Plasma kallikrein (Homo sapiens, UniProt P03952); assay: The compound was tested for inhibition of human p-kallikrein
[4] = biological target: Urokinase-type plasminogen activator (Homo sapiens, UniProt P00749); assay: The compound was tested for inhibition of human urokinase type plasminogen activator (microPa)
[5] = biological target: Trypsin (Homo sapiens, UniProt P07477+P07478+P35030); assay: The compound was tested for inhibition of human trypsin; type: protein assay
[6] = biological target: Tissue-type plasminogen activator (Homo sapiens, UniProt P00750); assay: The compound was tested for inhibition of human tissue plasminogen activator
[7] = biological target: Prothrombin (Homo sapiens, UniProt P00734); assay: The compound was tested for inhibition of human thrombin
[8] = Volume of distribution in Sprague-Dawley Rat (Wt 294) was determined after iv administration at a dose of 2 mg/kg; type: ADME, organism-based; design: dose 2 mg/kg, route intravenous; settings: in vivo, read-out: Vc
Method in brief: (§1)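 Male Sprague-Dawley rats, three per group, received a single IV tail-vein bolus in 40% PEG400/H2O (1 or 2 mg/mL). Jugular blood was drawn into heparin at several times up to 24 h. Plasma was held at −80 °C, then assayed by LC-MS/MS against standard curves of 1–10000 ng/mL (LOQ 6 ng/mL). Parameters are mean ± SD; AUC runs 0 to infinity; volume of distribution is central compartment.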

[9] = Plasma clearance of compound in Sprague-Dawley Rat (Wt 294) was determined after iv administration at a dose of 2 mg/kg; type: ADME, organism-based; design: dose 2 mg/kg, route intravenous; settings: read-out: Clp; method in brief: as §1
[10] = Mean residence time of compound in Sprague-Dawley Rat (Wt 294) was determined after iv administration at a dose of 2 mg/kg; type: ADME, organism-based; design: dose 2 mg/kg, route intravenous; settings: in vivo; method in brief: as §1
[11] = test system: Rattus norvegicus; assay: Integrated area under the plasma concentration in Sprague-Dawley Rat (Wt 294) was determined after iv administration at a dose of 2 mg/kg; type: ADME, organism-based; design: dose 2 mg/kg, route intravenous; settings: in vivo; method in brief: as §1
[12] = Volume of distribution at steady state in Sprague-Dawley Rat (Wt 294) was determined after iv administration at a dose of 2 mg/kg; type: ADME, organism-based; design: dose 2 mg/kg, route intravenous; settings: in vivo, read-out: Vss; method in brief: as §1
[13] = terminal half-life in Sprague-Dawley Rat (Wt 294) was determined after iv administration at a dose of 2 mg/kg; type: ADME, organism-based; design: dose 2 mg/kg, route intravenous; settings: in vivo; method in brief: as §1
[14] = Volume of distribution in Sprague-Dawley Rat (Wt 286) was determined after iv administration at a dose of 1 mg/kg; type: ADME, organism-based; design: dose 1 mg/kg, route intravenous; settings: in vivo, read-out: Vc; method in brief: as §1
[15] = Plasma clearance of compound in Sprague-Dawley Rat (Wt 286) was determined after iv administration at a dose of 1 mg/kg; type: ADME, organism-based; design: dose 1 mg/kg, route intravenous; settings: read-out: Clp; method in brief: as §1
[16] = test system: Rattus norvegicus; assay: Area undercurve in Sprague-Dawley Rat (Wt 286) was determined after iv administration at a dose of 1 mg/kg; type: ADME, organism-based; design: dose 1 mg/kg, route intravenous; settings: in vivo; method in brief: as §1
[17] = mean residence time in Sprague-Dawley Rat (Wt 286) was determined after iv administration at a dose of 1 mg/kg; type: ADME, organism-based; design: dose 1 mg/kg, route intravenous; settings: in vivo; method in brief: as §1
[18] = Volume of distribution at steady state in Sprague-Dawley Rat (Wt 286) was determined after iv administration at a dose of 1 mg/kg; type: ADME, organism-based; design: dose 1 mg/kg, route intravenous; settings: in vivo, read-out: Vss; method in brief: as §1
[19] = terminal half-life in Sprague-Dawley Rat (Wt 286) was determined after iv administration at a dose of 1 mg/kg; type: ADME, organism-based; design: dose 1 mg/kg, route intravenous; settings: in vivo; method in brief: as §1

Sequence of Coagulation factor X (P00742 41-179 limits assumed): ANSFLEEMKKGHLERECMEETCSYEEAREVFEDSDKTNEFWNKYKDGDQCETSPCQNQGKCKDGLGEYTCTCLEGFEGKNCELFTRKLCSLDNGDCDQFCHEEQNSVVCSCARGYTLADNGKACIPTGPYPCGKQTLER
Sequence of Coagulation factor X (P00742 235-488 limits assumed): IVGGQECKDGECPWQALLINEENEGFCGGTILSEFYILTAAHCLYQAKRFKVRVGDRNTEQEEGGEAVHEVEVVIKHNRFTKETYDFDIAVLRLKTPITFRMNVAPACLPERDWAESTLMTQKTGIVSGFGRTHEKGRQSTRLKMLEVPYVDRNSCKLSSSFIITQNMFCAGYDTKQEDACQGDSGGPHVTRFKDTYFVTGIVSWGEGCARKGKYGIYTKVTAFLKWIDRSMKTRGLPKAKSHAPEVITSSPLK
Sequence of Plasma kallikrein (P03952 20-390 limits assumed): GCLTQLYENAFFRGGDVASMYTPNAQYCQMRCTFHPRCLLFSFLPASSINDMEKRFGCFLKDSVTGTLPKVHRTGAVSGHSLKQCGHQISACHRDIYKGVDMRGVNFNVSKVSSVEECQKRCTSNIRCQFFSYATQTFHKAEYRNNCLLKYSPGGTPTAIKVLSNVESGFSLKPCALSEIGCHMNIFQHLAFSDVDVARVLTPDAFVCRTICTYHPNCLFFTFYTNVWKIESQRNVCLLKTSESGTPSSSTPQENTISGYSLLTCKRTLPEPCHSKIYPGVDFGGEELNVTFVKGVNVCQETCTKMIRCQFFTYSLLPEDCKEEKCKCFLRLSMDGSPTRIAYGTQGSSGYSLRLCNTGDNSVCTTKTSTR
Sequence of Plasma kallikrein (P03952 391-638 limits assumed): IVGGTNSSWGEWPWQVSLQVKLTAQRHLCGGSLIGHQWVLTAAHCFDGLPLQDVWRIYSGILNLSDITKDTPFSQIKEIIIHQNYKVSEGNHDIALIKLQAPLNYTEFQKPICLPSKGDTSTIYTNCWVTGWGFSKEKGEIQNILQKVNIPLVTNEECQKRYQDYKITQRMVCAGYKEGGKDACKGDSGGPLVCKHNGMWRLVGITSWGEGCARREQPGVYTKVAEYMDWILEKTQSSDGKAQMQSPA
Sequence of Tissue-type plasminogen activator (P00750 whole entry): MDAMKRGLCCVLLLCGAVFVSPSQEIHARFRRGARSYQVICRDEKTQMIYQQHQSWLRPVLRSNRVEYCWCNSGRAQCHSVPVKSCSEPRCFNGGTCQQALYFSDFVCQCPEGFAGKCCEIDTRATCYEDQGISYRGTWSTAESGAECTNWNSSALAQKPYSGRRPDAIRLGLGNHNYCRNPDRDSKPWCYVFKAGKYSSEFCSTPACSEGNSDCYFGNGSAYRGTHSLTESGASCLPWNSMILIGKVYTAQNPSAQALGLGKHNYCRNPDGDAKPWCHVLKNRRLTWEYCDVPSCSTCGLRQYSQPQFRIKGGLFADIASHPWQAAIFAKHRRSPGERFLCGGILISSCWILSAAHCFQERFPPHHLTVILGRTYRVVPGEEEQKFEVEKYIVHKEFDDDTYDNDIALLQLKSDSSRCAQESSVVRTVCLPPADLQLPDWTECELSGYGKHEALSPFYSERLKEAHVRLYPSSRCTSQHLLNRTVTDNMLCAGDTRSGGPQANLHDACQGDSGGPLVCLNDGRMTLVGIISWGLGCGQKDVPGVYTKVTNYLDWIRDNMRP

Row | Compound | Ki [1] [µM] | Ki [2] [µM] | Ki [3] [µM] | Ki [4] [µM] | Ki [5] [µM] | Ki [7] [µM] | further results
1 | N=C(N)c1ccc2[nH]c(-c3cccc(-c4ccccc4)c3O)cc2c1Cl | 5.2 | 5.5 | 1.3 | 0.49 | 4.7 | 65 | Ki [6]: 3.3 µM
2 | COc1cc2[nH]c(-c3cccc(-c4ccccc4)c3O)cc2cc1C(=N)N | 26 | 16 | 0.6 | 0.36 | 14 | > 75 | –
3 | Cc1cc2[nH]c(-c3cccc(-c4ccccc4)c3O)cc2cc1C(=N)N | > 75 | 7 | 4.8 | 0.1 | 1.6 | > 75 | Ki [6]: 39 µM
4 | N=C(N)c1cc2cc(-c3cccc(-c4ccccc4)c3O)[nH]c2cc1O | > 75 | > 75 | 1.3 | – | 50 | > 75 | –
5 | N=C(N)c1cc2cc(-c3cccc(-c4ccccc4)c3O)[nH]c2cc1F | – | 0.75 | 0.11 | – | 1.1 | 7.5 | –
6 | N=C(N)c1cc2cc(-c3cccc(-c4ccccc4)c3O)[nH]c2cc1Cl | – | – | – | – | – | – | Vd [8]: 0.346 L/kg; clearance [9]: 59 mL/min/kg; MRT [10]: 2.17 h; AUC [11]: 1.42 µM·h; Vd [12]: 7.7 L/kg; half-life [13]: 3.15 h
7 | N=C(N)c1ccc2[nH]c(-c3cccc(-c4ccccc4)c3O)cc2c1 | – | 0.16 | 0.0019 | – | 0.13 | – | Vd [14]: 1.56 L/kg; clearance [15]: 121 mL/min/kg; AUC [16]: 0.4 µM·h; MRT [17]: 1.77 h; Vd [18]: 11.9 L/kg; half-life [19]: 1.7 h
